Four compounds from ChEMBL document CHEMBL4368901 (J Med Chem, 2019) can be followed below.

SMILES strings stand for the structures. Activity calls are given as the source filed them. The rule behind the calls is not given here. Some results are limits rather than exact numbers.

A short description of data set [1]: Drug metabolism mouse liver microsomes assessed as metabolite formation due to loss of terminal pyridine and oxygen at 50 uM by LC-MS/MS analysis. Format: ADME, Microsome.
In data set [2] the test system is H22. The data set is described as follows: Antitumor activity against mouse H22 cells transplanted in ICR mouse assessed as reduction in tumor size at 10 mg/kg, sc administered once daily for 10 consecutive days relative to control. The class given is functional, organism-based. The method, boiled down:
(§1)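 H22 liver cancer model in young SPF ICR mice, n=10 per group. Compound given subcutaneously once daily at 10 mg/kg, 10 injections; the control group received N.S. End-point tumour size and weight, body weight and survival were recorded. Treated groups were compared with control by unpaired t test.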

The nature of data set [3]: Metabolic stability in mouse liver microsomes at 50 uM after 4 hrs in presence of NADPH by HPLC analysis. Format: ADME, Microsome. Conditions: read-out: Stability. In short, it runs like this: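 Compound was incubated with mouse liver microsomes for 4 h, with coumarin as the control. The remaining level was quantified by HPLC using UV absorbance at 254 nm.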
The test system of data set [4] is HCT-116. The data set can be described thus: Antiproliferative activity against human HCT116 cells after 5 days by EZMTT reagent-based assay. Conditions: HCT-116, 120 h. Format: functional, cell-based.
Data set [5] is described as follows: Retention time of compound in mouse liver microsomes at 50 uM by LC-MS/MS analysis. The class given is ADME, Microsome.
In data set [6] the test system is H22. The data set can be described thus: Antiproliferative activity against mouse H22 cells after 5 days by EZMTT reagent-based assay. Format: functional, cell-based. Conditions: H22, 120 h.
The test system of data set [7] is H22. The data set can be described thus: Antitumor activity against mouse H22 cells transplanted in ICR mouse assessed as reduction in tumor weight at 10 mg/kg, sc administered once daily for 10 consecutive days relative to control. The class given is functional. In short, it runs like this: as §1
Data set [8] is described as follows: Inhibition of GDH (unknown origin) using NADP+ and glutamate as substrate preincubated for 0.5 hrs followed by substrate addition and measured after 1 hr by EZMTT reagent-based UV-Vis absorbance assay. More on the design: species or system Homo sapiens.
A short description of data set [9]: Metabolic stability in ICR mouse blood after 2 hrs by HPLC analysis. The class given is ADME, tissue-based. The method, boiled down: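 Compound was incubated in blood for 2 h and its remaining concentration was quantified by HPLC.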
For data set [10], the system named is H22. The data set is described as follows: Antiproliferative activity against mouse H22 cells after 5 days by EZMTT reagent-based assay relative to control. The class given is functional.
The subject of data set [11] is HCT-116. The data set can be described thus: Antitumor activity against human HCT116 cells xenografted in nude mouse assessed reduction in tumor size at 10 mg/kg, sc administered for 14 consecutive days. The class given is functional, organism-based. The method, boiled down: (§2)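 HCT116 xenografts in young SPF nude mice, n=6 per group. Compound given at 10 mg/kg subcutaneously, […]; the control group received N.S. End-point tumour weight, tumour growth and body weight were recorded. End-point tumours were H&E stained to assess tissue damage. Weights were compared by unpaired t test.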

Data set [12] concerns A549. The data set is described as follows: Antiproliferative activity against human A549 cells after 5 days by EZMTT reagent-based assay relative to control. Format: functional.
The subject of data set [13] is HCT-116. The data set is described as follows: Antitumor activity against human HCT116 cells xenografted in nude mouse assessed reduction in tumor weight at 10 mg/kg, sc administered for 14 consecutive days. The class given is functional, organism-based. In short, it runs like this: as §2
For data set [14], the system named is CAKI-1. The data set is described as follows: Antiproliferative activity against human Caki1 cells after 5 days by EZMTT reagent-based assay relative to control. The class given is functional.
The subject of data set [15] is HCT-116. The data set is described as follows: Antitumor activity against human HCT116 cells xenografted in nude mouse assessed induction of tumor necrosis at 10 mg/kg, […] by hematoxylin and eosin staining-based assay. Format: functional, organism-based.
In data set [16] the test system is A549. The data set is described as follows: Induction of ROS generation in human A549 cells at 10 uM after 12 hrs by DCFH-DA staining-based fluorescence microscopic analysis. The class given is functional, cell-based. In short, it runs like this: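 A549 cells were seeded at 10000 per well and exposed to compound at 0, 3 or 10 µM for 12 h. ROSUP at 100 µg/ml served as the positive control, alongside untreated cells. ROS was then assessed.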

For data set [17], the system named is HCT-116. The data set can be described thus: Antiproliferative activity against human HCT116 cells after 5 days by EZMTT reagent-based assay relative to control. Format: functional.
Data set [18] concerns HCT-116. The data set is described as follows: Antitumor activity against human HCT116 cells xenografted in nude mouse assessed reduction in tumor weight at 10 mg/kg, […] relative to control. More on the design: scale not given: the % may be the effect or the level left. The class given is functional.
The nature of data set [19]: Drug level in tumor of mouse H22 cells transplanted ICR mouse at 10 mg/kg, sc administered once daily for 10 consecutive days by HPLC analysis. The class given is ADME, organism-based, Neoplasm. Conditions: in vivo. The method, boiled down:
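Compound accumulation was measured in end-point tumours from H22-bearing ICR mice after once-daily subcutaneous 10 mg/kg dosing, 10 injections. Tumour content was analysed by HPLC.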

Data set [20] deals with CAKI-1. The data set can be described thus: Antiproliferative activity against human Caki1 cells after 5 days by EZMTT reagent-based assay. The class given is functional, cell-based. Conditions: CAKI-1, 120 h.
Data set [21] relates to H22. The data set is described as follows: Antitumor activity against mouse H22 cells transplanted in ICR mouse assessed as increase in mouse survival at 10 mg/kg, sc administered once daily for 10 consecutive days relative to control. Format: functional, organism-based.
For data set [22], the system named is A549. The data set can be described thus: Antiproliferative activity against human A549 cells after 5 days by EZMTT reagent-based assay. Format: functional, cell-based. Conditions: A549, 120 h.
Data set [23] concerns the target T1, Glutaminase kidney isoform, mitochondrial (Homo sapiens, UniProt O94925).
T1 sequence (O94925 whole entry): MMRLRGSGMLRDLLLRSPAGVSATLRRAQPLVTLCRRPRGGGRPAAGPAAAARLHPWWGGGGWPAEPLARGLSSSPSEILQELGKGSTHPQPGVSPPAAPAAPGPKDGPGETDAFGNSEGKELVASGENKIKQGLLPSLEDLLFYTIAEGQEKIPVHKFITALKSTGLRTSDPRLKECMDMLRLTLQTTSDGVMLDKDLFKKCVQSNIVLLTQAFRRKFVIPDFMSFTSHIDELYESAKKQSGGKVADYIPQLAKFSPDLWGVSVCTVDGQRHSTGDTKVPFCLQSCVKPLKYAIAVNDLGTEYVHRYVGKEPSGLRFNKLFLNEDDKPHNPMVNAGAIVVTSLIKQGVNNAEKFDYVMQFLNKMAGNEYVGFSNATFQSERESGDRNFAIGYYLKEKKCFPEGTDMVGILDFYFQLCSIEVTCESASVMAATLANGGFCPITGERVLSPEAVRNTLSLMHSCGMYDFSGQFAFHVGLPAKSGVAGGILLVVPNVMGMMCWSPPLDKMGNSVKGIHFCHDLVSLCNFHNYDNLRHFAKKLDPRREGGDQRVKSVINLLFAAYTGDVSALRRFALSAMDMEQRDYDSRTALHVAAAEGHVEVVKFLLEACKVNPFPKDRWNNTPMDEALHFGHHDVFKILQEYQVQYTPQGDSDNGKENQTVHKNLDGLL
The data set is described as follows: Inhibition of human KGA preincubated for 15 to 30 mins followed by substrate addition and measured after 3 to 4 hrs by GDH-EZMTT reagent-based GDH coupled assay.

The test system of data set [24] is H22. The data set is described as follows: Antitumor activity against mouse H22 cells transplanted in ICR mouse assessed as induction of fibrous hyperplasia at tumor region at 10 mg/kg, sc administered once daily for 10 consecutive days by hematoxylin and eosin staining-based assay. Format: functional, organism-based.
Data set [25] relates to H22. The data set can be described thus: Antitumor activity against mouse H22 cells transplanted in ICR mouse assessed as induction of inflammatory cell infiltration at tumor region at 10 mg/kg, sc administered once daily for 10 consecutive days by hematoxylin and eosin staining-based assay. The class given is functional, organism-based.
For data set [26], the system named is H22. The data set can be described thus: Antitumor activity against mouse H22 cells transplanted in ICR mouse assessed as induction of foam-like histiocytic reaction at tumor region at 10 mg/kg, sc administered once daily for 10 consecutive days by hematoxylin and eosin staining-based assay. Format: functional, organism-based.
Data set [27] concerns H22. The data set is described as follows: Antitumor activity against mouse H22 cells transplanted in ICR mouse assessed as induction of tumor deterioration at 10 mg/kg, sc administered once daily for 10 consecutive days by hematoxylin and eosin staining-based assay. The class given is functional, organism-based.
Data set [28] has as its system H22. The data set can be described thus: Antitumor activity against mouse H22 cells transplanted in ICR mouse assessed as induction of scattered deformed nuclei at tumor region at 10 mg/kg, sc administered once daily for 10 consecutive days by hematoxylin and eosin staining-based assay. The class given is functional, organism-based.
A short description of data set [29]: Solubility of compound. The class given is physicochemical.

As for `O=C(Cc1cccc(OC(F)(F)F)c1)Nc1ccc(CCCCc2nnc(NC(=O)Cc3ccccn3)s2)nn1`, the Drug metabolism entry in data set [1] is “Metabolite_Detected”. The outcome in data set [2], in data set [7], in [11], in [13], in data set [15] and in data set [16] was Active. For the same compound, the remaining at 4 h, 50 µM in [3] is 46%. In addition, the results for the IC50 in data set [4], in data set [6] and in data set [8] were 28 nM, more than 10000 nM and more than 13000 nM, respectively. In data set [5], the Retention_time was 7.97 min. Besides, in data set [9], the Stability result was “Stable”. Further, the Imax came to 44% in data set [10], 82% in [12], 88% in data set [14] and 90% in data set [17].

As for `O=C(Cc1cccc(OC(F)(F)F)c1)Nc1ccc(CCCCc2nnc(NC(=O)Cc3ccccn3)[se]2)nn1`, the result in data set [2], in data set [21], in data set [15] and in [16] was Active. This compound also had an Activity in [18] of 40%. Moreover, the remaining at 4 h, 50 µM in [3] stood at 50%. The IC50 in [4] was 9 nM; in [6], 6780 nM; in data set [8], more than 13000 nM; in data set [20], 19 nM; in data set [22], 17 nM. The compound also showed a Retention_time in [5] of 8.2 min. Moreover, the Drug uptake entry in data set [19] is recorded as “Active”. For the same compound, the Stability entry in data set [9] is listed as “Stable”. Further, the Imax in [10] worked out at 75%; in data set [12], 82%; in data set [14], 89%; in [17], 90%.

In the case of `COc1ccc2c(c1)c(CC(=O)Nc1nnc(CCCCc3ccc(NC(=O)Cc4cccc(OC(F)(F)F)c4)nn3)[se]1)cn2C`, the half-maximal inhibitory concentration (IC50) in data set [23] was 10 nM; in data set [4], 20 nM; in data set [6], 4050 nM; in data set [8] it was more than 13000 nM; in [20] it was 20 nM; in data set [22], 10 nM. In addition, the result in [24], in [25], in data set [26], in data set [27] and in [28] was Active. In data set [3], the remaining at 4 h, 50 µM came to 30%. The compound also came in with a Retention_time in [5] of 10.7 min. Besides, the Activity in data set [7] is on record as 40%. Besides, in data set [19], the Drug uptake entry is on record as “Active”. Besides, the Stability result in data set [9] was “Stable”. The Imax came to 70% in data set [10], 90% in [12], 90% in data set [14] and 92% in data set [17].

Regarding `O=C(Cc1ccccc1)Nc1nnc(CCCCc2nnc(NC(=O)Cc3ccccc3)s2)s1`, the half-inhibitory concentration (IC50) in [8] and in data set [22] was more than 13000 nM in each case. In addition, the solubility entry in data set [29] is “Insoluble”. Besides, the Imax in data set [12] stood at 0%.
